Screens from PubChem BioAssay.
Only some compounds are listed: those with a hit (about 1.8% of all), similar ones and a draw of the others.
STAT1 blocker: STAT1 signaling inhibitors, primary screen, cell-based, HTS, luciferase reporter; NIH 3T3 STAT1-luciferase reporter, IFN-gamma, luminescence; inhibition, % at 5.5 µM; actives 0.35% (n = 200,000); AID 920, 2007;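 active = inhibition above a set limit, the mean inhibition across all tested compounds plus 3 SD, cut at about 34% in these data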;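 note: 0% = IFN-gamma with DMSO and 100% = IFN-gamma with 300 µM nifuroxazide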
PPC-1+TRAIL kill: compounds killing PPC-1 cancer cells with TRAIL present, primary screen, TRAIL potentiator project, ATPLite luminescence, uHTS | PPC-1 cells + TRAIL, ATPLite viability luminescence | cell killing (% activity), % at 4 µM or 5 µM | actives 0.41% (n = 220,000);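 active = cell killing above 50% in the first pass at 4 µM, then a duplicate retest at 5 µM averaging 50% or more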;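 note: plate controls were cells with TRAIL plus DMSO for no effect and medium-only wells lacking cells for full effect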
STAT3 activator: IL-6 driven STAT3 reporter potentiators, primary screen, U3A cells, luciferase, luminescence, MLSCN library; IL-6 STAT3-luciferase reporter; 100% = signal with IL-6 EC80 alone; activation (% of control), % at 5.6 µM; actives 0.91% (n = 190,000); AID 871, 2007;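 active = activation above the screen-wide mean of compound activation plus 3 SD, cut at about 130% in these data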;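 note: 0% = background luminescence of wells with medium and substrate only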
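Material: STAT1-lacking human U3A cells, STAT3 luciferase reporter | Benchmarks: IL-6-only wells as 100% reference | Probe or stimulus: IL-6 (33 ng/mL) | Timing: Compound 1 h, then IL-6 6 h at 37 °C | Detection: Luminescence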
STAT3 inh: IL-6 driven STAT3 reporter inhibitors, primary screen, U3A cells, luciferase, luminescence, MLSCN library; inhibition, % at 5.5 µM; actives 0.89% (n = 190,000); IL-6 STAT3-luciferase reporter; host cell line lacks STAT1;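 active = inhibition above the mean inhibition across all screened compounds plus 3 SD, cut at about 44% in these data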;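 note: 0% = DMSO only wells and 100% = 100 µM nifuroxazide control wells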
C8 TRAIL sens: viability loss with TRAIL in NB7+C8 cells, primary screen, TRAIL sensitizer project, cell-based, ATPlite luminescence; actives 1% (n = 360,000); inhibition (viability loss, TRAIL sensitization), % at 10 µM; AID 624354, 2012;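 active = compounds causing at least 50% loss of cell viability in the single-dose screen, relative to plate controls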
* hit, by the source's call; · = not tested or not shown.

SMILES	STAT1 blocker	PPC-1+TRAIL kill	STAT3 activator	STAT3 inh	C8 TRAIL sens
CCn1cc(/C=C/C(=O)c2ccc(O)cc2)c(C)n1	-20.2	37.0	103.6	0.5	63.7*
COc1cc2nc(N3CCN(c4cc(C)ccc4C)CC3)nc(N)c2cc1OC	·	·	·	·	56.8*
CN(C)CCNC(=O)c1cccc(-c2cc(NC=O)c3ncc(-c4cccc(C(F)(F)F)c4)n3c2)c1	·	·	·	·	78.8*
CCN(CC)CCn1c2c(c(SCC(=O)Nc3nc4ccc(C)cc4s3)nc1=O)CCC2	·	·	·	·	66.2*
O=C(N=Nc1c(O)[nH]c2ccc(Br)cc12)c1cc(-c2cccs2)nc2ccccc12	9.2	15.7	101.8	2.7	86.8*
O=C(Nc1nc2ccccc2s1)c1ccc(OCC2CCCO2)cc1 (stereo not given)	-86.6	22.5	86.1	18.8	67.3*
Cc1nc(SCC(=O)N2CCCCCC2)c2c(=O)n(C)c(=O)n(CC(C)C)c2n1	·	·	·	·	2.2
COc1ccccc1N1C(=O)c2ccccc2NC1c1ccncc1 (stereo not given)	7.4	32.5	100.5	3.7	3.8
Nc1nc2sc3c(c2cc1C(=O)NCC(=O)O)CCCC3	·	·	·	·	51.6*
CC1=NN(c2ccccc2)C(=O)/C1=C/c1c(O)n(-c2ccc(F)c(Cl)c2)[nH]c1=O	-46.6	10.2	165.9*	-86.4	·
C=CCOn1c(C)c(C(C)=O)c2c3no[n+]([O-])c3ccc21	8.1	11.7	90.6	15.4	59.8*
CCCn1c2ccccc2c2nnc(SCC(=O)OC)nc21	-0.3	-16.3	102.2	0.2	15.1
CC(=O)Nc1cccc(-c2ccnc3c2CC(C)(C(=O)Nc2ccc(Cl)cc2)O3)c1 (stereo not given)	·	·	·	·	11.1
COc1ccc(-c2cc(-c3ccccc3)no2)cc1	·	·	·	·	59.4*
COc1ccc(NC(=O)COC(=O)Cn2cnc3ccccc3c2=O)c(OC)c1	·	·	·	·	4.7
CCCCn1c(SCC(=O)Nc2nnc(CC)s2)nc2c1c(=O)n(C)c(=O)n2C	-2.5	19.1	91.8	12.9	64.3*
CN(Cc1ccccc1)c1nc(-c2ccc([N+](=O)[O-])cc2)nc2ccccc12	5.5	15.4	93.6	17.5	18.7
N#C/C(=C(/O)CCl)c1nc2ccccc2[nH]1	18.2	2.4	134.4*	-41.3	10.6
CCOC(=O)c1sc(NC(=O)Nc2ccccc2Cl)cc1C	-96.9	62.6*	77.5	26.5	77.0*
Cc1cccc(-n2ncc3c(NC4CCCCC4)ncnc32)c1	-70.8	35.9	86.6	16.6	73.0*
Cc1cccc(CC(=O)Nc2cc(C)c3c(=O)oc4ccccc4c3n2)c1	5.0	14.6	80.0	31.8	52.1*
COc1ccccc1NC(=O)c1ccc(CS(=O)(=O)c2ccc(C)cc2)cc1	0.3	11.0	83.2	28.4	5.9
Cc1ccsc1/C=N/N=C1\C(=O)Nc2ccccc21	-21.2	16.0	100.1	2.5	-8.0
CCCOc1ccc(-c2nc(N3CCN(C)CC3)c3ccccc3n2)cc1	·	·	·	·	65.9*
C/C(=N\NC(=O)c1ccccn1)c1ccc(Cl)cc1	·	27.4	·	·	60.6*
SMILES	STAT1 blocker	PPC-1+TRAIL kill	STAT3 activator	STAT3 inh	C8 TRAIL sens
CC1CCCCN1S(=O)(=O)c1ccc(C(=O)N(CCCN(C)C)c2nc3ccc(Br)cc3s2)cc1 (stereo not given)	·	·	·	·	55.2*
c1ccc2c(C3=NNC(=NC4CC4)SC3)c[nH]c2c1	-25.8	18.9	109.2	-11.0	33.8
Cc1ccc(S(=O)(=O)Nc2ccc(S(=O)(=O)Nc3nccs3)cc2)cc1C	·	·	·	·	5.4
Nc1c(-c2cccs2)cnc2c(-c3ccc(F)cc3)cnn12	·	·	·	·	60.5*
CN(Cc1ccc(Cl)c(Cl)c1)C(c1cc2ccccc2o1)c1nnnn1C(C)(C)C (stereo not given)	·	·	·	·	15.5
CN(CC1CCCO1)S(=O)(=O)c1ccc(C(=O)Nc2nc3cc4c(cc3s2)OCO4)cc1 (stereo not given)	6.8	·	36.7	82.1*	35.4
Cc1cccc(/C=N\NC(=O)c2ccc(Cl)cc2)c1O	-61.9	33.8	86.8	17.7	55.0*
CCC(=O)N(C1=C(NC(C)C)C(=O)c2ccccc2C1=O)C(C)C	-4.2	10.7	101.9	3.0	12.9
CCCCN(C(=O)c1cccc(S(=O)(=O)N(CC)c2ccccc2)c1)c1c(N)n(CC(C)C)c(=O)[nH]c1=O	·	·	·	·	0.2
FC(F)(F)c1cccc(Sc2nc(-c3ccccc3)nnc2C(F)(F)F)c1	0.1	11.9	97.2	9.1	51.0*
CC1(C(=O)Nc2cnc3ccccc3c2)CCN1C(=O)C/C=C/c1ccccc1 (stereo not given)	·	·	·	·	4.0
COC(=O)c1c[nH]c2c1-c1cc(C(=O)OCc3ccccc3)n(S(=O)(=O)c3ccc(C)cc3)c1C(=O)C2=O	·	·	·	·	69.5*
CC(NC(=O)Oc1cccc2ccccc12)c1ccccc1 (stereo not given)	·	·	·	·	17.2
COC(=O)c1c(C)[nH]c(C(=O)OCC(=O)N(CC(C)C)c2c(N)n(Cc3ccccc3)c(=O)[nH]c2=O)c1C	·	·	·	·	9.5
O=S(=O)(c1ccc(F)cc1)N1CCN(CC2CC3C=CC2C3)CC1 (stereo not given)	·	·	·	·	-10.3
O=C1c2ccccc2C(=O)N1CCOc1ccccc1	-39.5	·	138.1*	-44.0	-3.1
Cc1cccc2sc(NNC(=O)c3ccc(S(=O)(=O)N4CC(C)CC(C)C4)cc3)nc12 (stereo not given)	10.9	27.1	108.4	-9.9	65.5*
Cn1c2ccccc2c2cc(C(=O)NNC(=O)CCl)sc21	-36.9	0.8	136.7*	-25.2	18.1
O=C(Nc1cccc(S(=O)(=O)N2CCCCCC2)c1)C1CCN(C(=O)c2ccc(F)cc2)CC1	·	·	·	·	14.6
CCc1noc(C)c1C(=O)OCC(=O)NCc1ccccc1OC	·	·	·	·	-17.5
COC(=O)[C@@]12C[C@@H](CC(=O)NCC3CCCCC3)C(=O)N(Cc3ccc4c(c3)OCO4)C1=CCC(C)(C)C2	·	·	·	·	12.8
Cc1cccc(NC(=O)CN(C)S(=O)(=O)c2ccc(Br)cc2)n1	-0.9	18.6	102.0	4.6	5.9
COc1ccccc1-c1csc(C(C)(O)c2ccccc2)n1 (stereo not given)	·	·	·	·	-7.4
CC(=O)c1ccc2c3c(cccc13)C(=O)N(CCc1ccccc1)C2=O	-36.2	6.6	182.7*	-101.3	6.3
FC(F)(F)c1cccc(Oc2nc(-c3ccccc3)nnc2C(F)(F)F)c1	-3.9	19.4	108.5	1.7	-3.1
O=C(O)C1=CC[C@@H](c2ccc(Cl)cc2)N(S(=O)(=O)c2ccc(Cl)cc2)[C@H]1c1ccc(Br)cc1	·	·	·	·	3.8
COc1ccc2c(c1)C1=NN(/C(C)=C\C(C)=O)C(c3ccccc3)C1CC2 (stereo not given)	-2.3	8.1	133.9*	-39.1	13.1
